# Measured values as given in PubChem BioAssay AID1217 (Sanford-Burnham Center for Chemical Genomics, 2008).
# Out of some 190,000 compounds screened, about 1,300 (0.68%) were called active. The entries come from a sample that favours actives as a whole. Unmarked numbers belong to inactive results.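 The calls were made as follows: active = primary screen inhibition at 20 µM above a set limit (cut at about 50% in these data); inactive = the rest.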
# Tested on: diaphorase (Clostridium kluyveri)
# Assay: diaphorase inhibitors and chemical oxidizers, primary screen, counter-screen for diaphorase-coupled primary assays, biochemical, uHTS, resorufin fluorescence (AID 1217);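 also: plate controls were DMSO with full reaction for no effect and wells lacking NADH for full effect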
# Settings: diaphorase resazurin-to-resorufin fluorescence, NADH, 16 min; at 20 µM; active compounds read high; bacterial (C. kluyveri) enzyme, not human
# Procedure, shortened: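 Assay system: diaphorase enzyme from Clostridium kluyveri. Quantity: enzyme working solution with 0.14 U/mL diaphorase. Schedule: reaction incubation of 16 min at room temperature. Technique: resorufin fluorescence, excitation 544 nm, emission 590 nm. Controls: No-NADH positive control and DMSO neutral control.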
row,Compound,inhibition
1,CCCCCCCNc1nc(Cl)nc(NCCO)n1,-16.1%
2,Cc1ccc(O)c(NC(=S)NC(=O)COc2ccc(Br)cc2)c1,1.8%
3,COc1ccc(-c2[nH]ncc2/C=N/NC(=O)c2cc(Br)ccc2O)c(OC)c1,8.8%
4,O=C(Nc1ccccc1-c1ccccc1)c1cccs1,7.8%
5,O=C(OCC1O[C@@H](OC(=O)c2cc(O)c(O)c(O)c2)[C@@H](OC(=O)c2cc(O)c(O)c(O)c2)[C@@H](OC(=O)c2cc(O)c(O)c(O)c2)[C@@H]1OC(=O)c1cc(O)c(O)c(O)c1)c1cc(O)c(O)c(O)c1 (stereo not given in full),71.3% (active)
6,COc1cc2sc(C)nc2cc1C,6%
7,COc1ccc(CCn2c(=N)c(C(=O)NCc3ccco3)cc3c(=O)n4cccc(C)c4nc32)cc1,8.1%
8,c1ccc(-c2cc3c(NCC4COc5ccccc5O4)ncnc3s2)cc1 (stereo not given),14.4%
9,Cc1cc(C(=O)N/N=C/c2ccc(N3CCOCC3)cc2)c(C)o1,-7.7%
10,COc1ccccc1Oc1ccc(S(=O)(=O)Nc2cccnc2)cc1,9.6%
11,COc1cc(CNCCN(C)C)ccc1OCc1c(F)cccc1Cl,3.9%
12,Cn1c(=O)c([N+](=O)[O-])c(Oc2ccccc2)c2ccccc21,82.2% (active)
13,Cc1nc2ccccc2n1CC(=O)N/N=C/c1cccnc1,8.6%
14,COCCN(C(=O)CCC(=O)Nc1nccs1)C(C(=O)NC(C)(C)C)c1ccc(Cl)cc1 (stereo not given),10.1%
15,COC(=O)c1ccc(OCC(=O)NC(C)(C)C)cc1,-15.5%
16,COC(=O)c1ccc(CSc2nc3ccccc3c(=O)n2-c2cccc(OC)c2)o1,39.9%
17,CC(=O)c1c(-c2ccccc2)c2ccccc2[nH]c1=O,17.9%
18,S=C(NCC1CCCO1)N1CCN(c2ccc(Cl)c(Cl)c2)CC1 (stereo not given),21.1%
19,CC(=O)c1c(O)cc2n(c1=O)-c1ccc(Cl)cc1C2(C)C,18.3%
20,CC(=O)Nc1cccc(-c2nc3ccccc3s2)c1C,6.8%
21,c1ccc(CSc2nnc(-c3ccco3)c(-c3ccco3)n2)cc1,52.9% (active)
22,CCN(CC)c1ccc2oc(=O)c(C)nc2c1,62.3% (active)
23,COCCN(CCOC)S(=O)(=O)c1ccc(/C(O)=C(\C#N)c2nc3ccccc3[nH]2)cc1,5.6%
24,O=C(Cc1ccc(-n2c(=O)[nH]c3ccccc3c2=O)cc1)N1CCN(c2cccc(Cl)c2)CC1,19.4%

row,Compound,inhibition
1,Cn1c2ccccc2c(=O)c2c(O)cccc21,-1%
2,N#C/C=C(/c1ccc(F)cc1)N1CCOCC1,20.9%
3,COc1ccc(NC(=O)Nc2ccc3nsnc3c2)cc1,15.1%
4,COc1ccc(/C=C/CN2CCN(Cc3ccc(C)cc3)C(CCO)C2)cc1 (stereo not given),7.2%
5,CN(C(=O)c1c(Cl)cnn1C)C12CC3CC(CC(C3)C1)C2,3.9%
6,CC1=C/C(=N\S(=O)(=O)c2ccccc2)C(C(C)C)=CC1=O,21.7%
7,O=c1[nH]c(=S)[nH]c2[nH]c(=S)[nH]c12,87.4% (active)
8,COCCCNC(=O)Cn1c(=O)n(Cc2ccccc2Cl)c(=O)c2cc(OC)c(OC)cc21,9.4%
9,c1coc(-c2nc3nc4ccccc4n3nc2-c2ccco2)c1,57.8% (active)
10,OC(COCc1ccco1)CN1CCN(c2ccccc2)CC1 (stereo not given),3.1%
11,CC1CCC2(CC1)NC(=O)N(Cc1nnc(-c3cccs3)o1)C2=O (stereo not given),8.2%
12,CCN(CC)C(=O)Cn1cc(S(=O)(=O)CC(=O)NCc2ccc3c(c2)OCO3)c2ccccc21,10.1%
13,COc1ccc(OC)c2[nH]c(=O)c(CCNC(=O)C(=O)c3c[nH]c4ccccc34)cc12,66.1% (active)
14,O=C(O)c1cccc(S(=O)(=O)Nc2ccc(O)cc2Sc2nc3ccccc3s2)c1,7.5%
15,CC(C)C(C)(C#N)NC(=O)CSc1nncn1-c1ccccc1 (stereo not given),12.5%
16,Cn1ncc2c(NNC(=O)Cc3cccc4ccccc34)ncnc21,8.6%
17,CC(=O)NC1C(OCc2ccccc2)OC(COC(C)=O)C(OC(C)=O)C1OC(C)=O (stereo not given),9%
18,COc1cc2c(cc1OC)C(=O)NCC(C)(C)O2,-1.5%
19,COc1cccc(C(=O)Oc2cc(C)[nH]c(=O)c2[N+](=O)[O-])c1,15.4%
20,Oc1ccc(/C=N/Nc2ccc(C(F)(F)F)cn2)cc1O,53.7% (active)
21,O=C(CO/N=C/c1ccc(OC(F)F)cc1)NCc1ccc(F)cc1,9.6%
22,COc1ccc(C(=O)N/N=c2\oc3ccccc3cc2C(N)=O)cc1,75.5% (active)
23,CC(C)CCN1CCN(Cc2cn[nH]c2C2CCCCC2)CC1CCO (stereo not given),8.8%
24,O=C(O)/C=C/c1cn(Cc2ccccc2)nc1-c1cccs1,9.8%

row,Compound,inhibition
1,Cc1ccc(C)c(-n2cc(CN3CCN(C(=O)c4ncn[nH]4)CC3)c(-c3ccccc3)n2)c1,13.7%
2,CC(C)(C)SCCNC(=O)c1cccc([N+](=O)[O-])c1,1.8%
3,O=C1OCC2=C1C(c1ccccc1)CC(=O)N2c1cccc(F)c1 (stereo not given),-4.2%
4,COc1cc(/C=N/n2c(C)n[nH]c2=S)ccc1OCc1ccccc1,32%
5,COC(=O)C1CCN(C(=O)c2cc(=O)[nH]c3ccccc23)CC1,6.4%
6,Cc1nn(C)c(Oc2ccccc2)c1[N+](=O)[O-],13.6%
7,COc1ccc(N(C(=O)c2ccc(C)cc2)S(=O)(=O)c2cccs2)cc1,18.3%
8,C=CCNC(=S)NNC(=O)COc1c(Cl)cc(Cl)cc1Cl,10.5%
9,C=CCOc1cccc(CNn2cn[nH]c2=S)c1,14%
10,CC(C)(C)N(CC#CCC(O)(c1ccccc1)C1CCCC1)CCO (stereo not given),57.2% (active)
11,C(=C\c1ccccc1)/CSc1nnc(-c2cccnc2)n1Cc1ccco1,53.4% (active)
12,O=C1CCCC2=C1C(c1cccs1)CC(=O)N2c1ccc(F)cc1 (stereo not given),6.3%
13,COc1ccc(N(C)S(=O)(=O)c2cccc3nsnc23)cc1,3.7%
14,Cc1ccc2[nH]c(=O)c(CN3CCCCC3)c(-c3ccccc3)c2c1,68.3% (active)
15,OC(COc1ccc(CN2CCSCC2)cc1)CN1CCCCC1 (stereo not given),6.8%
16,COc1ccc(CN2CCC(c3nc4ccc(Cl)cc4[nH]3)CC2)cc1,2.5%
17,O=C(NCc1ccccn1)c1ccc2nc(-c3ccco3)c(-c3ccco3)nc2c1,51% (active)
18,CCN(C(=O)COC(=O)c1ccc(COc2ccc3c(C)cc(=O)oc3c2)cc1)C1CCS(=O)(=O)C1 (stereo not given),0.7%
19,CC(C)Oc1ccc(CC(=O)NNC(=S)Nc2ccc(Br)cc2)cc1,-0.6%
20,O=C(OCC(=O)N1CCOCC1)c1ccc(N2CCOCC2)c([N+](=O)[O-])c1,3.6%
21,CCn1cc(C(=O)NCC2COc3ccccc3O2)c2cc(OC)c(OC)cc2c1=O (stereo not given),7.1%
22,COc1ccc(S(=O)(=O)Nc2cccnc2)c(Cl)c1Cl,77.2% (active)
23,N/C(=N\OC(=O)Cc1ccccc1[N+](=O)[O-])c1ccc(Br)cc1,23.2%
24,CCCn1c(SCC(=O)N2CCc3ccccc32)nnc1-c1ccncc1,6.2%

row,Compound,inhibition
1,C[C@H](NC(=O)c1ccccc1Cl)C(=O)OCCOc1cccc(Cl)c1,11.2%
2,COCCn1nnnc1C(c1cc2ccc(OC)cc2[nH]c1=O)N1CCc2ccccc2C1 (stereo not given),52.1% (active)
3,Cn1c(SCC(=O)N2CCCc3ccccc32)nc2ccccc2c1=O,5.1%
4,COc1ccc(OC)c(C(c2nnnn2C(C)(C)C)N2CCc3ccccc3C2)c1 (stereo not given),29.8%
5,O=c1[nH]c2ccccc2n2c(-c3ccccc3)nnc12,66.5% (active)
6,O=C(OCc1cc(Cl)ccc1OC(F)F)c1cccnc1,10.6%
7,CC(=O)Nc1ccc(OCC(=O)NCc2ccc(C)cc2)cc1,11.1%
8,CCc1ccc(NC(=O)Cn2nc(C)c([N+](=O)[O-])c2C)cc1,12.1%
9,Oc1c(CN2CCN(c3ccc(F)cc3)CC2)cc(Cl)c2cccnc12,14.9%
10,CC1=C/C(=N\OS(=O)(=O)c2ccccc2)C=CC1=O,71.4% (active)
11,O=C(CSc1n[nH]c(-c2cccnc2)n1)Nc1ccnc2ccccc12,54% (active)
12,COc1ccc(CS(=O)/C(Cl)=C(/Cl)C(=O)Nc2ccc(OC)nc2)cc1 (stereo not given),1%
13,N#C/C(=C\C1=C(N2CCOCC2)C(=C\c2ccccc2)/CC1)C(=O)Nc1ccccc1F,28.4%
14,CC(=O)c1ccc(N2CCN(CC(=O)Nc3ccccc3N3CCOCC3)CC2)cc1,4%
15,Cc1cc(Oc2ccccc2)nc(N2CCOCC2)n1,8.4%
16,CCOC(=O)C1(S(=O)(=O)c2ccccc2)CCN(Cc2ccccc2)CC1,16.8%
17,CCn1cc(C(=O)N2CCN(Cc3ccc4c(c3)OCO4)CC2)c2cc(OC)c(OC)cc2c1=O,10.4%
18,CN1C(=O)C(CC(=O)Nc2ccccc2)S/C1=N/c1nccs1 (stereo not given),-11.3%
19,C/C(=N\NC(=O)OC(C)(C)C)c1ccc[nH]1,1.8%
20,O=C(N/N=C/c1ccc(O)c(O)c1)C1c2ccccc2Oc2ccccc21,37.6%
21,CCN(CC)c1ccc(/C=N/Nc2nc(C)cc(C)n2)c(O)c1,42.2%
22,CC(=O)NC(Cc1ccccc1)C(=O)NC1CCN(c2ncccc2[N+](=O)[O-])CC1 (stereo not given),15.7%
23,CN(C)c1nc(-c2cccnc2)nc(-c2ccc(Cl)cc2)c1C#N,-10.7%
